Key:
[1] = biological target: T1, Adrenergic receptor alpha-1 (Rattus norvegicus, UniProt P15823+P23944+P43140); test: Inhibition of [3H]prazosin binding to Alpha-1 adrenergic receptor from rat cortex
T1 sequence (P15823 whole entry): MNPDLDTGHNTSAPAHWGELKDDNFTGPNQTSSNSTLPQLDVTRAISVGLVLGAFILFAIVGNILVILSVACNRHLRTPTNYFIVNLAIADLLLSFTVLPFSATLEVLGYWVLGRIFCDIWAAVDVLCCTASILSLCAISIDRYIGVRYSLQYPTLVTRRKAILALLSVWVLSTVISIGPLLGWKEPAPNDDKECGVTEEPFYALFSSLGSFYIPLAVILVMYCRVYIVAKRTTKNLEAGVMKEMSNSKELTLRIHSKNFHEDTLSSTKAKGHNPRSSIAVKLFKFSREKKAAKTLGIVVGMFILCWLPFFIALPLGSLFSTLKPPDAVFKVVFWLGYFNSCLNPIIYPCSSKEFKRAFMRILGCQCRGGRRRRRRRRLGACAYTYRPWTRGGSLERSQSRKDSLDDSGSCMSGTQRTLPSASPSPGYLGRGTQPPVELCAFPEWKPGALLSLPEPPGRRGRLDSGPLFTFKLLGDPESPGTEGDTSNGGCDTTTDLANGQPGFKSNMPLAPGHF
T1 sequence (P23944 whole entry): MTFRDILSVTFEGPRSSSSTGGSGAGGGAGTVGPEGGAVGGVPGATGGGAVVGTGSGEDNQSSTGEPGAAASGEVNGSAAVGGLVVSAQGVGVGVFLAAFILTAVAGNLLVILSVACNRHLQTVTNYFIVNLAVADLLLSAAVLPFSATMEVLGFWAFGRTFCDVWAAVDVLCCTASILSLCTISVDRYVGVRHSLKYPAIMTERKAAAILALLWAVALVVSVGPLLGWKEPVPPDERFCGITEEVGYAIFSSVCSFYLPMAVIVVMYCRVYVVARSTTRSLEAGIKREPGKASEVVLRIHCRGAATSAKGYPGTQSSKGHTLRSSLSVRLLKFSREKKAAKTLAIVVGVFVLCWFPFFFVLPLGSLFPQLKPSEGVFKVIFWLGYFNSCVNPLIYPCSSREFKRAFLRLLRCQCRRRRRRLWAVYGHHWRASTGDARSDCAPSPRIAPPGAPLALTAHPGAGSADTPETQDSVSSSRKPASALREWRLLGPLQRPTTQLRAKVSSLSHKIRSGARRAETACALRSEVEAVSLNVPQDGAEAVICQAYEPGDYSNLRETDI
T1 sequence (P43140 whole entry): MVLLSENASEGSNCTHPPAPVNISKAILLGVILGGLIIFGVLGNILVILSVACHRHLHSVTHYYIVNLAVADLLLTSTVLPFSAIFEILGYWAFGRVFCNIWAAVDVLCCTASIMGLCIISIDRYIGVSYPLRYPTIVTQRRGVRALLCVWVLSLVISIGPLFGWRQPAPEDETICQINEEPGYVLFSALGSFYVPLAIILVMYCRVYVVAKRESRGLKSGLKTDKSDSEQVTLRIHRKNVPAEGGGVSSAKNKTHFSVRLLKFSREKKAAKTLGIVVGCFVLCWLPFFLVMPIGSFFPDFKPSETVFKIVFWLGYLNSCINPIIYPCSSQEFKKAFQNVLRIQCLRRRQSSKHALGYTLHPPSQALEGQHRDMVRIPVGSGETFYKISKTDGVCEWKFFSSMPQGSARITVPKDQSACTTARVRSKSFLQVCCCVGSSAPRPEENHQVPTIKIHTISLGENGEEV
Method in brief: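 Prepared membranes resuspended in 50 mM Tris-HCl pH 7.7 with 10 µM pargyline and 0.1% ascorbic acid. [3H]prazosin 0.2 nM final, 30 min, 25 °C; nonspecific binding with 3 µM phentolamine. Bound ligand collected on GF/B filters, counted by liquid scintillation. Ki derived from IC50 of dose-inhibition curves; mean ± SD of three separate experiments.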

[2] = biological target: T2, 5-hydroxytryptamine receptor 1A (Rattus norvegicus, UniProt P19327); test: Inhibition of [3H]8-OH-DPAT binding to 5-hydroxytryptamine 1A receptor from rat hippocampus; type: tissue-based
T2 sequence (P19327 whole entry): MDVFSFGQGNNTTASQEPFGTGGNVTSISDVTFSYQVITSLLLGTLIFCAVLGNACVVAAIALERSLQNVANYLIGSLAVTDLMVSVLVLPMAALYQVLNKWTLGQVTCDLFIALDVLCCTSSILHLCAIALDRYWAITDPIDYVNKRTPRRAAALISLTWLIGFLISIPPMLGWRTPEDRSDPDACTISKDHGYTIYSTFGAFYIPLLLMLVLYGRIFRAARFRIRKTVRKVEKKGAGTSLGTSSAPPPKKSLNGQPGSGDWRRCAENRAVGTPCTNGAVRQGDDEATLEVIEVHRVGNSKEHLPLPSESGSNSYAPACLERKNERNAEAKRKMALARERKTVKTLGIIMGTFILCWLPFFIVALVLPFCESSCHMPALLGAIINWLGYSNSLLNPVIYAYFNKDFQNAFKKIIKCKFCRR
Method in brief: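 Membranes: tissue homogenized in ice-cold 50 mM Tris-HCl pH 7.4, spun 50000g, preincubated 37 °C 10 min, washed. Incubation buffer 50 mM Tris-HCl pH 7.7, 10 µM pargyline, 4 mM CaCl2. [3H]8-OH-DPAT 1 nM final, 30 min, 25 °C; nonspecific with 10 µM 5-HT. Stopped by GF/B filtration, scintillation counting. IC50 from dose-inhibition curves, converted to Ki; mean ± SD of three experiments.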

[3] = biological target: Serotonin 1a (5-HT1a) receptor/Adrenergic receptor alpha-1 (Rattus norvegicus) (UniProt P15823+P23944+P43140+P19327); test: Relative binding affinity for 5-hydroxytryptamine 1A and Alpha-1 adrenergic receptors; type: protein assay
Rattus norvegicus [4] = organism: Rattus norvegicus; test: Relative binding affinity for Dopamine D2 and Alpha-1 adrenergic receptors
D(1A) dopamine receptor = D(1A) dopamine receptor (Rattus norvegicus, UniProt P18901); test: Inhibition of [3H]SCH-23390 binding to Dopamine receptor D1 from rat striatum
Method in brief: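 Ligand was [3H]SCH23390 at 0.4 nM final, 15 min, 25 °C; nonspecific binding defined with 10 µM (-)-cis-flupentixol. Filtration on GF/B, liquid scintillation counting. IC50 fitted, Ki derived; mean ± SD, n=3.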

D(2) dopamine receptor = D(2) dopamine receptor (Rattus norvegicus, UniProt P61169); test: Inhibition of [3H]spiperone binding to Dopamine receptor D2 from rat striatum
Method in brief: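 Membrane incubation in 50 mM Tris-HCl pH 7.1 with 10 µM pargyline, 120 mM NaCl, 5 mM KCl, 2 mM CaCl2, 1 mM MgCl2 and 0.1% ascorbic acid. [3H]spiperone 0.2 nM final, 15 min at 37 °C; 100 µM (-)-sulpiride for nonspecific binding. Vacuum filtration through GF/B, scintillation counting; Ki from IC50 of dose-inhibition curves, mean ± SD of three runs.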

Rattus norvegicus [5] = organism: Rattus norvegicus; test: Relative binding affinity for Dopamine D1 and Alpha-1 adrenergic receptors

Chain of D(1A) dopamine receptor (P18901 whole entry): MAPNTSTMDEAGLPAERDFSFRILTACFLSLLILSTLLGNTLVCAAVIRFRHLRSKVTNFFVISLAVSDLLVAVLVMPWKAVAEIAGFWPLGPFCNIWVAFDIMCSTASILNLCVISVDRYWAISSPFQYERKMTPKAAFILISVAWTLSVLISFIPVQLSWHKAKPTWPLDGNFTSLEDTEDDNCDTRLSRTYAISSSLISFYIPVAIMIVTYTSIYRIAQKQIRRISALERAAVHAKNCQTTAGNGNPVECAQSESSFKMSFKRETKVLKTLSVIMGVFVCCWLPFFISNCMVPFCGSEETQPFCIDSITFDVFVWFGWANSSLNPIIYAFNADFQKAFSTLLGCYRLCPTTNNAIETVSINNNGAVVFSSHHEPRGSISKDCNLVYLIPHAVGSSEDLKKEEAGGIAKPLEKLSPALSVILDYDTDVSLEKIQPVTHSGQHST
Chain of D(2) dopamine receptor (P61169 whole entry): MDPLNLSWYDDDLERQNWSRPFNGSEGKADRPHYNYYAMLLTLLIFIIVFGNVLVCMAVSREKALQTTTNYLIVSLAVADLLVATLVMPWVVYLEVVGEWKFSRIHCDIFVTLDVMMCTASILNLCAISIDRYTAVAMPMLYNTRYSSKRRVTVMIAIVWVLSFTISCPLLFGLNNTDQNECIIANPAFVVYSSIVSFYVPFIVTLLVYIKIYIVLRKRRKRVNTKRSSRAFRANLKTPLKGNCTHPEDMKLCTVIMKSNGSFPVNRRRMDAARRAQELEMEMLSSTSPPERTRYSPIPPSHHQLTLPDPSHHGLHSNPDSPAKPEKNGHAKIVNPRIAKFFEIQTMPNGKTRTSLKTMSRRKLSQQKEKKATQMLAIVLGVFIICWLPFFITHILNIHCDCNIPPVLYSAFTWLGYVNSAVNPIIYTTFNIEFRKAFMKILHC

| Structure (SMILES) | Ki [1] [nM] | Ki [2] [nM] | Ratio [3] | Ratio (Rattus norvegicus [4]) | Ki (D(1A) dopamine receptor) [nM] | Ki (D(2) dopamine receptor) [nM] | Ratio (Rattus norvegicus [5]) |
| --- | --- | --- | --- | --- | --- | --- | --- |
| COc1ccc(N2CCN(CCn3c(=O)[nH]c4cc(-c5ccccc5)[nH]c4c3=O)CC2)cc1 | > 10000 | > 10000 |  |  |  |  |  |
| COc1ccccc1N1CCN(CCn2c(=O)[nH]c3c([nH]c4ccccc43)c2=O)CC1 |  |  | 238 |  |  |  |  |
| COc1ccccc1N1CCN(CCn2c(=O)[nH]c3cc(-c4ccc(C)cc4)[nH]c3c2=O)CC1 | 2.05 | > 10000 | > 4500 | 9.7 | > 10000 | 19.9 | > 4500 |
| O=c1[nH]c2cc(-c3ccccc3)[nH]c2c(=O)n1CCN1CCN(c2ccccc2Cl)CC1 | 1.08 | 35 | 32 |  |  |  |  |
| COc1ccccc1N1CCN(CCCn2c(=O)[nH]c3cc(-c4ccc(C)cc4)[nH]c3c2=O)CC1 | 47.88 | 83 | 1.73 |  |  |  |  |
| Cc1ccc(-c2cc3[nH]c(=O)n(CCN4CCN(c5ccccc5Cl)CC4)c(=O)c3[nH]2)cc1 | 17.26 | > 10000 | > 500 | > 500 | > 10000 | > 10000 | > 500 |
| COc1ccccc1N1CCN(CCn2c(=O)[nH]c3cc(-c4ccccc4)[nH]c3c2=O)CC1 | 0.52 | 24 | 46 |  |  |  |  |
| COc1ccccc1N1CCN(CCCn2c(=O)[nH]c3cc(-c4ccccc4)[nH]c3c2=O)CC1 | 1.23 | 22.4 | 18 |  |  |  |  |
| O=c1[nH]c2cc[nH]c2c(=O)n1CCCN1CCN(c2ccccc2Cl)CC1 | 59.78 | 376 | 6.3 |  |  |  |  |
| COc1ccc(-c2cc3[nH]c(=O)n(CCN4CCN(c5ccccc5Cl)CC4)c(=O)c3[nH]2)cc1 | 3.4 | > 10000 | > 2500 | 0.65 | > 10000 | 2.23 | > 2500 |
| COc1ccccc1N1CCN(CCn2c(=O)[nH]c3cc(-c4ccc(Cl)cc4)[nH]c3c2=O)CC1 | 7.68 | > 10000 | > 1000 | 0.47 | > 10000 | 3.64 | > 1000 |
| COc1ccccc1N1CCN(CCCn2c(=O)[nH]c3cc[nH]c3c2=O)CC1 | 28.01 | 193 | 6.9 |  |  |  |  |
| COc1ccccc1N1CCN(CCn2c(=O)[nH]c3cc(-c4cccc(Cl)c4)[nH]c3c2=O)CC1 | 19.32 | 16.9 | 0.87 |  |  |  |  |
| COc1ccccc1N1CCN(CCn2c(=O)[nH]c3cc[nH]c3c2=O)CC1 | 2.31 | 651 | 282 |  |  |  |  |
| O=c1[nH]c2cc[nH]c2c(=O)n1CCN1CCN(c2ccccc2Cl)CC1 | 0.94 | 559 | 594 | 343 | > 10000 | 322 | > 10000 |
| O=c1[nH]c2cc(-c3ccc(Cl)cc3)[nH]c2c(=O)n1CCN1CCN(c2ccccc2Cl)CC1 | 11.7 | > 10000 | > 800 | > 800 | > 10000 | > 10000 | > 800 |
| O=c1[nH]c2c([nH]c3ccccc32)c(=O)n1CCN1CCN(c2ccccc2Cl)CC1 | 0.53 | > 10000 | > 15000 |  |  |  |  |
| COc1ccccc1N1CCN(CCn2c(=O)[nH]c3cc(-c4ccccc4Cl)[nH]c3c2=O)CC1 | 0.76 | 16.1 | 21 |  |  |  |  |
| O=c1[nH]c2cc(-c3ccccc3Cl)[nH]c2c(=O)n1CCN1CCN(c2ccccc2Cl)CC1 | 0.46 | > 10000 | > 20000 | 60 | > 10000 | 27.8 | > 20000 |
| O=c1[nH]c2cc(-c3ccccc3)[nH]c2c(=O)n1CCCN1CCN(c2ccccc2Cl)CC1 | 62.37 | 130 | 2.1 |  |  |  |  |
| Cc1ccc(-c2cc3[nH]c(=O)n(CCCN4CCN(c5ccccc5Cl)CC4)c(=O)c3[nH]2)cc1 | 110.1 | > 10000 | > 90 |  |  |  |  |
